From PubChem
aDG glyco act: alpha-DG glycosylation activation; activation, % at 10 µM; Pro5-aDG cells, alpha-DG glycosylation AlphaScreen (IIH6); 0% Pro5, 100% B10-LARGE cell signal; AID 624168; 360,000 tested, 0.22% active;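 active means activation of at least 8% versus controls, or a plate z-score of at least 8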;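 further: Pro5 are CHO cells carrying HIG-tagged alpha-DG that lacks glycosylation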
NR2E3 ag-1: NR2E3 (human) agonism; AID 2300; Q9Y5X4; inhibition of corepressor binding, % at 4.78 µM; 320,000 tested, 0.12% active; GST-NR2E3/biotin-RetCOR TR-FRET, 1536-well;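 active means percent inhibition above the cutoff of mean plus 3 SD of all tested compounds, set per screening campaign, cut at about 20% in these data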;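 further: 0% = DMSO wells and 100% = biotin wells as full block of FRET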
Target sequence (Q9Y5X4 whole entry, looked up): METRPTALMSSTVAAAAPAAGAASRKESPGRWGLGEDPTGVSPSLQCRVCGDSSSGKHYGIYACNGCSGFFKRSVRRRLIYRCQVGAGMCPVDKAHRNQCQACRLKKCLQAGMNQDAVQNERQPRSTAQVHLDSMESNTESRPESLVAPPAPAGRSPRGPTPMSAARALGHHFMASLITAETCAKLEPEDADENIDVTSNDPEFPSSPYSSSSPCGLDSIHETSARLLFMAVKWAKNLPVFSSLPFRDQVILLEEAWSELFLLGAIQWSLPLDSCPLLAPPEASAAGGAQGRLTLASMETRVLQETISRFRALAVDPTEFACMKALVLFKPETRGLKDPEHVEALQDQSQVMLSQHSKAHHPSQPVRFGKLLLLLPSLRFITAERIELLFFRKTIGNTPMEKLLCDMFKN
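Test system: GST-NR2E3 and biotin-RetCOR proteins | Quantity: 1.35 nM GST-tagged NR2E3 final | Medium: Tris pH 7.5 | Also added: 7 nM biotin-RetCOR | Dosing: Compound at 4.8 µM, single dose | Timing: 5 h at 4 °C | Detection: Time-resolved FRET | Read-out basis: Percent inhibition | Benchmarks: Biotin wells as high control, 0.6% DMSO wells as low control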
NR2E3 ag-2: agonists of human NR2E3 nuclear receptor | CHO-S Gal4-NCOR/VP16-NR2E3 two-hybrid, luciferase | inhibition of corepressor binding, % at 3.98 µM | 360,000 tested, 0.35% active | AID 602229;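 active means inhibition above the mean of all tested compounds plus 3 SD, cut at about 70% in these data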;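 further: 0% = DMSO with NR2E3 transfected cells and 100% = cells lacking NR2E3 construct; higher means lower luciferase signal from less NR2E3 corepressor binding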
697 NFkB inh: lowers PMA/ionomycin-induced NF-kB signal in 697 B cells. 697 B-cell NF-kB luciferase reporter, 16 h. inhibition, % at 4 µM. 330,000 tested, 0.33% active; in the data active means inhibition above about 35%
Jurkat NFkB inh: inhibitors of the PMA/ionomycin-induced NF-kB reporter in Jurkat cells. PMA/ionomycin-induced NF-kB luciferase reporter, luminescence. inhibition, % at 4 µM. 330,000 tested, 0.53% active. AID 435003; in the data active means inhibition above about 50%
MPTP block: inhibitors of mitochondrial permeability transition pore; inhibition, % at 10 µM; 360,000 tested, 1.4% active; isolated mouse mitochondria, Ca2+ swelling absorbance, 30 min;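 active means inhibition of 50% or more, scaled per plate between neutral and stimulator controls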;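 further: 0% = DMSO wells given calcium and 100% = 1 mM EGTA wells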
697 NFkB conf: lowers PMA/ionomycin-induced NF-kB signal in 697 B cells | shares compounds with 697 NFkB inh | 697 B-cell NF-kB luciferase, 16 h | inhibition, % at 4 µM | 2,000 tested, 35% active | AID 449746; in the data active means inhibition mostly above about 28%, no sharp cut-off; inactive means mostly below about 22%
* hit, by the source's call; i = inactive; . = not tested or not shown. Shown are actives, neighbours in structure and some others; about 2.4% of the full set was active somewhere.

SMILES	aDG glyco act	NR2E3 ag-1	NR2E3 ag-2	697 NFkB inh	Jurkat NFkB inh	MPTP block	697 NFkB conf
O=C(CSc1nc2ccc([N+](=O)[O-])cc2[nH]1)NC1CCCCC1	0.0	0.2	-18.3	6.0	0.6	4.7	.
O=C(c1cccc(S(=O)(=O)N2CCOCC2)c1)N1CCCC1	0.0	2.0	8.4	36.5*	6.4	-0.5	8.2
O=C(NC1CCN(C(=O)c2cccc([N+](=O)[O-])c2)CC1)c1ccccc1	0.0	1.1	-15.3	1.3	-3.7	1.1	.
O=S(=O)(c1ccc(-c2ccon2)s1)N1CCN(c2ccncc2)CC1	.	0.7	.	-3.6	-4.7	.	.
CCCCNS(=O)(=O)NC(=O)C1=C(N2CCCC2)COC1=O	0.3	4.8	-29.6	-3.6	0.3	0.3	.
CCN1C(=O)[C@H]2[C@@H](c3ccc(C)cc3)N[C@]3(CCCN(Cc4ccc(F)cc4)C3=O)[C@H]2C1=O	-0.1	.	-27.7	.	.	0.4	.
CC(C)N(c1ccccc1)c1ccc(NC(=O)CCl)cc1	0.5	-1.5	2.7	35.5*	24.1	2.0	11.0
O=C(CSc1ncnc2ccccc12)Nc1ccc2c(c1)OCCO2	0.1	0.1	-36.5	-5.7	-3.7	1.6	.
CCCCn1c(N)c(N(CCC(C)C)C(=O)C2CC(=O)N(c3ccc(OC)cc3OC)C2)c(=O)[nH]c1=O (stereo not given)	0.1	-3.2	7.0	17.7	3.8	-0.9	.
NC1=NS(=O)(=O)NC1c1cccc(F)c1 (stereo not given)	-0.1	1.1	-6.7	-6.0	3.9	-0.3	.
COC(=O)[C@H](Cc1ccccc1)N1C/C=C\COc2c(Cl)cc(Cl)cc2S1(=O)=O	0.3	.	-19.9	11.4	.	-0.8	.
O=C(COc1ccccc1)Nc1ccc(S(=O)(=O)Nc2ccccn2)cc1	0.0	2.6	-15.4	-7.9	5.5	0.1	.
Cc1noc(C)c1COc1cccc(C(=O)N(C)Cc2nc3ccccc3c(=O)[nH]2)c1	0.1	-2.0	-26.2	11.6	1.9	1.5	.
Cc1cc(C)c(S(=O)(=O)Nc2cc(SCC(=O)O)c(O)c3ccccc23)cc1C	.	1.6	.	.	.	.	.
CCOc1ccc(/C=C2\SC(=S)N(CCC(=O)Nc3ccc(C(=O)O)cc3)C2=O)cc1	-0.1	0.2	-14.4	80.5*	-2.8	-0.4	76.8*
CCNS(=O)(=O)c1ccc2c3c(cccc13)C(=O)N2	-0.2	-3.3	-16.7	37.9*	5.3	1.1	19.2
COc1ccc(-c2nn(-c3ccccc3)cc2/C=C(\C#N)C(N)=O)cc1[N+](=O)[O-]	0.3	3.8	17.8	37.8*	-20.5	-0.3	8.9
O=C1CC(=O)Nc2cc(S(=O)(=O)NCc3cccs3)ccc2N1	-0.4	-2.2	-4.0	8.5	10.3	-0.7	.
COCCn1c(SC(C)C(=O)Nc2ncc(Cl)cc2Cl)nc2ccccc21 (stereo not given)	0.1	3.8	33.7	-250.8	-15.1	-0.4	-205.9
Cc1cc(C)cc(N2Cc3ccccc3C2)c1	-0.2	-0.3	-8.6	-0.2	-17.9	-1.2	.
CCc1ccc(/C=C2/SC(=S)N(CCC(=O)Nc3cccnc3)C2=O)cc1	-0.1	-0.2	-12.5	77.2*	22.3	1.3	67.3*
C(=N\Nc1nc(N2CCOCC2)nc(N2CCOCC2)n1)/c1cccnc1	0.0	0.6	3.8	30.2	0.3	-2.3	.
Cn1cc(C(c2ccccc2OCC(=O)O)c2cn(C)c3ccccc23)c2ccccc21	0.7	0.9	0.6	-4.3	12.7	3.4	.
COc1ccc(CNC(=O)C[C@H]2C(=O)N(CCc3ccccc3)C[C@@H]2Cc2ccccc2)cc1	-0.1	-2.2	-14.5	-14.2	1.6	0.2	.
COc1ccc2nc(NC(=O)c3ccccc3O)sc2c1	0.1	5.1	-116.7	-308.8	-70.0	2.0	-223.8
SMILES	aDG glyco act	NR2E3 ag-1	NR2E3 ag-2	697 NFkB inh	Jurkat NFkB inh	MPTP block	697 NFkB conf
Cc1ccc(-n2ncc3c(NCc4cccnc4)ncnc32)cc1C	0.5	4.5	9.5	-260.8	-104.1	1.6	-265.8
Cc1ccc(-c2c[n+]3c(n2-c2ccccc2)SCC3)cc1	-0.1	1.0	-3.8	38.7*	34.2	4.6	42.2*
O=c1[nH]c(=O)n(Cc2ccco2)c2c1C(C(F)(F)F)(C(F)(F)F)N=C(CCc1ccccc1)N2	1.1	-4.3	-7.1	-2.9	7.0	6.8	.
CCOC(=O)C(CCCCC(NC(C)=O)(C(=O)OCC)C(=O)OCC)(NC(C)=O)C(=O)OCC	0.0	-1.0	-4.3	5.9	-0.3	0.0	.
COc1ccc(/C=C2\SC(=S)N(CCC(=O)Nc3ccc(C(=O)O)cc3)C2=O)cc1OC	-0.1	-4.1	-33.2	35.2*	-11.7	0.2	31.1*
O=C(O)CCCCCn1c(SCC(=O)c2ccc(O)c(O)c2)nc2ccsc2c1=O	-0.3	-0.9	0.0	11.6	-18.1	0.9	.
CCCCC1(C)NC(=O)N(CC(=O)Nc2cc(S(=O)(=O)N3CCOCC3)ccc2Cl)C1=O (stereo not given)	-0.2	2.1	5.5	10.7	4.1	0.4	.
CCN1C(=O)c2cccc3c(S(=O)(=O)Nc4ccccc4)ccc1c23	1.1	-4.7	17.0	52.2*	-1.6	1.5	43.2*
COc1ccc(NC(=O)C2CCCN2C(=O)OCc2ccccc2)c(OC)c1 (stereo not given)	-0.1	-3.6	-12.3	35.8*	-11.7	0.4	17.6
CC(=O)N1CCN(C(=O)COC(=O)c2oc3ccccc3c2C)CC1	0.1	1.9	-11.2	-1.3	-19.2	-0.4	.
CCOc1ccc(CNC(=O)c2cc3oc4ccccc4c3n2C)cc1	0.1	0.2	-46.3	-389.0	-59.5	3.1	-185.9
COc1cc(/C=N/Nc2nc(Nc3ccccc3)nc(N3CCOCC3)n2)ccc1OC(=O)c1ccco1	-0.5	1.4	22.2	48.9*	-45.3	2.0	38.7*
O=C(c1ccc(N2CCCCC2)c([N+](=O)[O-])c1)N1CCOCC1	0.0	2.1	-21.7	2.6	21.4	0.0	.
COc1cc(-c2nc3ccc(N4CCN(C)CC4)cc3[nH]2)cc(OC)c1OC	-0.5	0.2	-12.4	37.8*	-31.8	-0.3	31.4*
Cc1ccc(OCCn2cc(C(=S)N3CCCC3)c3ccccc32)cc1C	1.1	2.1	2.3	i	-57.8	-0.7	7.2
Clc1cccc(-c2cc3nc4c(c(NCc5ccco5)n3n2)CCCC4)c1	1.1	2.0	-170.3	-326.8	-111.0	5.1	-346.6
O=C(c1ccc2c(=O)n(-c3ccccc3)c(=S)[nH]c2c1)N1CCCCC1	3.5	1.5	10.6	38.2*	7.3	21.9	-28.4
COCCNC(=O)CSc1ncnc2sc(-c3ccccc3)cc12	0.9	2.1	3.5	12.0	2.6	0.4	.
Cc1ccc(C)c(NS(=O)(=O)c2ccc(-c3coc(C)n3)cc2)c1	0.0	2.4	19.4	-4.4	3.9	0.3	.
